Experimental data collected from several papers.
Target: Calcium/calmodulin-dependent protein kinase type 1 (CAMK1, Homo sapiens, UniProt Q14012)

Cc1ccc(NC(=O)c2ccc(C)c(C(F)(F)F)c2)cc1C#Cc1nn(C2CCC(O)CC2)c2ncnc(N)c12 (centres unmarked)  remaining signal (cell-free assay; 10 µM): 62%
Nc1nc(NC2CCCCC2)sc1C(=O)c1ccccc1  remaining activity (enzyme activity; inhibitor; 10 µM): 86%
Cn1c(=O)n(-c2ccc(C(C)(C)C#N)cc2)c2c3cc(-c4cnc5ccccc5c4)ccc3ncc21  remaining activity (enzyme activity; inhibitor; 10 µM): 100%
CCCCNc1ncc2c(-c3ccc(F)cc3)nn(C[C@H]3CC[C@H](N)CC3)c2n1  inhibition (target engagement in cells; inhibitor; chemoproteomics; 20 mM): 2.2%
Cc1noc([C@H]2C[C@@H](c3ccc(C(F)(F)F)cc3)CN(C(=O)N3CCS(=O)(=O)C3)C2)n1  remaining binding (cell-free assay; competition with immobilised ligand; 1 µM): 100%
CC(C)(O)[C@H]1CC[C@H](Nc2ccc3ncc(-c4cccc(C(F)(F)F)c4)n3n2)CC1  remaining activity (enzyme activity; inhibitor; 1 µM): 100%
O=C1NC(=O)c2cc(Nc3ccc(F)cc3)c(Nc3ccc(F)cc3)cc21  remaining signal (cell-free assay; 0.5 µM): 104%
CCN(CC)CCNC(=O)c1c(C)[nH]c(/C=C2\C(=O)Nc3ccc(F)cc32)c1C  inhibition (enzyme activity; inhibitor; 10 µM): 87%
COc1cc(-c2cn(C3CCc4c(F)cccc4N(CC(F)(F)F)C3=O)nn2)ccc1-n1cnc(C)c1 (centres unmarked)  remaining binding (cell-free assay; competition with immobilised ligand; 1 µM): 100%
c1ccc(CNc2nc(N3CCOc4ccccc43)nc3c2CCCC3)cc1  inhibition (target engagement in cells; inhibitor; chemoproteomics; 20 mM): 1.2%
CS(=O)(=O)N1CCCC(NC(=O)[C@H](CCC2CCCCC2)NC(=O)c2ccc(CNc3ncnc4c3nnn4-c3ccccc3)cc2)C1 (some centres unmarked)  remaining binding (cell-free assay; competition with immobilised ligand; 0.1 µM): 96%
COc1cc(-c2cc(-c3ccc(N4CCNCC4)cc3)cnc2C)cc(OC)c1OC  inhibition (enzyme activity; inhibitor; 1 µM): 1%
Cc1cc(NC(=O)c2cccc3cc(-c4cccc5[nH]nc(N)c45)ccc23)ccc1F  activity vs control (enzyme activity; inhibitor; 0.1 µM): 116%
Cc1ccc(Nc2nccc(N(C)c3ccc4c(C)n(C)nc4c3)n2)cc1S(N)(=O)=O  inhibition (enzyme activity; inhibitor; 0.3 µM): 13%
O=C1Nc2ccc(Cl)cc2C1=Cc1cc(Cl)c(O)c(Cl)c1  remaining signal (cell-free assay; 0.5 µM): 94.9%
CNC(=O)c1cc(Oc2ccc(NC(=O)Nc3ccc(Cl)c(C(F)(F)F)c3)cc2)ccn1  inhibition (enzyme activity; inhibitor; 0.3 µM): -6%
COc1cc2ncnc(Nc3ccc(F)c(Cl)c3)c2cc1OCCCN1CCOCC1  remaining signal (cell-free assay; 0.5 µM): 102%
O=C(Nc1cccnn1)N1CC(C/C=C/c2cncc(Oc3ccc(C(F)(F)F)cn3)n2)C1  remaining binding (cell-free assay; competition with immobilised ligand; 1 µM): 100%
COc1cc(/C=C/C(=O)CC(=O)/C=C/c2ccc(O)c(OC)c2)ccc1O  activity vs control (enzyme activity; inhibitor; 1 µM): 86%
Cc1cc(-n2nc(Cc3cc(F)cc(C(F)(F)F)c3)nc2C)ccc1C(N)=O  remaining binding (cell-free assay; competition with immobilised ligand; 1 µM): 90%
CC(C)(C)C(=O)c1sc(NC2CCCCC2)nc1N  remaining activity (enzyme activity; inhibitor; 10 µM): 109%
CCCS(=O)(=O)Nc1ccc(F)c(C(=O)c2c[nH]c3ncc(-c4ccc(Cl)cc4)cc23)c1F  inhibition (enzyme activity; inhibitor; 1 µM): < 10%
CC/C(=N\NC(=O)NCc1cccc(O)c1)c1ccc(O)c(C)c1O  inhibition (enzyme activity; inhibitor; 0.1 µM): -2.3%
NS(=O)(=O)c1cc(NC(=O)Cc2ccccc2)ccc1Oc1cccc(Cl)c1  remaining binding (cell-free assay; competition with immobilised ligand; 1 µM): 90%
O=C(Nc1cnn(-c2csc(C(=O)NC3COC3)c2)c1)Nc1c(F)cccc1Cl  remaining activity (enzyme activity; inhibitor; 5 µM): 98%
CCc1ccccc1C(=O)Nc1n[nH]c2c(C)c(F)c(C3C(C#N)=C(C)N(C)C(C)=C3C#N)cc12  remaining binding (cell-free assay; competition with immobilised ligand; 1 µM): 76%
COc1cc(Nc2cnc(C#N)c(O[C@H](C)CN(C)C)n2)ncc1-c1cnn(C)c1  remaining activity (enzyme activity; inhibitor; radiometric; 10 µM): 95%
O=C(O)[C@@H]1[C@@H](Cn2nnc3ccccc3c2=O)CC[C@H]1C(=O)c1ccc(OCCC2CCOCC2)cc1  remaining binding (cell-free assay; competition with immobilised ligand; 1 µM): 92%
CN1CC(Oc2cnc(C#N)cc2-c2ccn3nc(NC(=O)C4CC4)cc3c2)C1  inhibition (enzyme activity; inhibitor; 1 µM): 1%
